From ChEMBL document CHEMBL5532647, “Design, synthesis, ADME and biological evaluation of benzylpiperidine and benzylpiperazine derivatives as novel reversible monoacylglycerol lipase (MAGL) inhibitors” (Eur J Med Chem, 2024)
Calls of active or inactive are those of the source. No cut-off for these calls is given here.

Legend:
[1] = target: T1, Monoacylglycerol lipase ABHD6 (Mus musculus) (UniProt Q8R2Y0); assay: Inhibition of mouse brain ABHD6 at 10 uM incubated with compound for 25 mins by TAMRA-FP probe based SDS-PAGE analysis; assay type: tissue-based
T1 sequence (whole entry): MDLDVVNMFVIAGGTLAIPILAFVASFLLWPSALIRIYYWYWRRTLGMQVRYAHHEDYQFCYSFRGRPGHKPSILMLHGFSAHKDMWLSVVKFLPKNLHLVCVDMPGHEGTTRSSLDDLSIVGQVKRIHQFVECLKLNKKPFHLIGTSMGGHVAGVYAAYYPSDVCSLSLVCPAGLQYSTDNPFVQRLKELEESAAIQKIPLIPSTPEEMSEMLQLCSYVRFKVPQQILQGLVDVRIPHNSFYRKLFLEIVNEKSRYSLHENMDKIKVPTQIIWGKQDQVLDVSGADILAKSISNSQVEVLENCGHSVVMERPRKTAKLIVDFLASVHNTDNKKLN
Outline: (§1)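 Mouse brain membranes (2 mg/mL final, in PBS) preincubated 25 min at 25 °C with test compound (10 μM final) or DMSO vehicle. Controls: JZL-184, URB597 4 μM, WWL70 10 μM, THL, MAFP 5 μM. TAMRA-FP 125 nM final added for 5 min at 25 °C. Reaction stopped with Laemmli buffer, 3 min at 25 °C then 10 min at 90 °C. Separation by 10% SDS-PAGE, fluorescence scanning, three independent experiments.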

[2] = target: T2, Fatty-acid amide hydrolase 1 (Mus musculus) (UniProt O08914); assay: Inhibition of mouse brain FAAH at 10 uM incubated with compound for 25 mins by TAMRA-FP probe based SDS-PAGE analysis; assay type: tissue-based; outline: as §1
T2 sequence (whole entry): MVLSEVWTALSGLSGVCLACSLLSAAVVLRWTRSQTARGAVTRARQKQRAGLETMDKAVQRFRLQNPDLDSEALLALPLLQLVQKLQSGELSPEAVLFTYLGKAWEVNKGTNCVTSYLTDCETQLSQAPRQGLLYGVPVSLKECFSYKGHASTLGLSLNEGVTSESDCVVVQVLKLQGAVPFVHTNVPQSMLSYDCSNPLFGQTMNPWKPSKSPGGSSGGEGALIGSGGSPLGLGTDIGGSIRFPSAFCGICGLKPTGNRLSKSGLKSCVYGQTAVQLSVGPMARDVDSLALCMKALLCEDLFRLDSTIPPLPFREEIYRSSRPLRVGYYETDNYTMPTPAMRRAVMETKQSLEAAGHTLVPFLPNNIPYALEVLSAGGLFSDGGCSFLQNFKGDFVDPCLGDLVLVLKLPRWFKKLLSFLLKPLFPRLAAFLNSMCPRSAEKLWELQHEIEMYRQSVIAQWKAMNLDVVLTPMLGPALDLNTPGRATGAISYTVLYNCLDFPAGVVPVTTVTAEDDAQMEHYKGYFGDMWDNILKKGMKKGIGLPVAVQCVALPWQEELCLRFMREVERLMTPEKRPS

[3] = target: T3, Monoglyceride lipase (Homo sapiens) (UniProt Q99685); assay: Reversible inhibition of human recombinant MAGL using 4-nitrophenylacetate as substrate at 8 nM incubated for 15 mins by microplate reader analysis
T3 sequence (whole entry): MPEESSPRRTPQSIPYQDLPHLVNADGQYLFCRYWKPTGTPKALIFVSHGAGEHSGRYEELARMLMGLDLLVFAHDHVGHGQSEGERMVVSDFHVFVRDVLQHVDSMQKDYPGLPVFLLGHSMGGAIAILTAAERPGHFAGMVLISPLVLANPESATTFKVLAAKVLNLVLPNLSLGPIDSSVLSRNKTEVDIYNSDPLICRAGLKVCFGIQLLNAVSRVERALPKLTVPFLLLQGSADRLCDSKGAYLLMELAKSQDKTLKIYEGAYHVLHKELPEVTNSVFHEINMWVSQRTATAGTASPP
Outline: (§2)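 Human recombinant MAGL (880 ng in Tris buffer, pH 7.2) incubated 60 min at room temperature with compound at 320 nM in the mixture, then diluted 40-fold in buffer. After 15 min, reaction started with 4-NPA 500 μM (stock added). Activity read at 405 nm after 30 min. Undiluted comparison run at 320 nM and 8 nM.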

[4] = target: T4, Fatty-acid amide hydrolase 1 (Homo sapiens) (UniProt O00519); assay: Inhibition of FAAH in human U-937 cells at 10 uM preincubated with compound for 15 mins followed by 2-OG addition and measured after 15 mins by scintillation liquid counter analysis; assay type: cell-based; details: time 30.0 min
T4 sequence (whole entry): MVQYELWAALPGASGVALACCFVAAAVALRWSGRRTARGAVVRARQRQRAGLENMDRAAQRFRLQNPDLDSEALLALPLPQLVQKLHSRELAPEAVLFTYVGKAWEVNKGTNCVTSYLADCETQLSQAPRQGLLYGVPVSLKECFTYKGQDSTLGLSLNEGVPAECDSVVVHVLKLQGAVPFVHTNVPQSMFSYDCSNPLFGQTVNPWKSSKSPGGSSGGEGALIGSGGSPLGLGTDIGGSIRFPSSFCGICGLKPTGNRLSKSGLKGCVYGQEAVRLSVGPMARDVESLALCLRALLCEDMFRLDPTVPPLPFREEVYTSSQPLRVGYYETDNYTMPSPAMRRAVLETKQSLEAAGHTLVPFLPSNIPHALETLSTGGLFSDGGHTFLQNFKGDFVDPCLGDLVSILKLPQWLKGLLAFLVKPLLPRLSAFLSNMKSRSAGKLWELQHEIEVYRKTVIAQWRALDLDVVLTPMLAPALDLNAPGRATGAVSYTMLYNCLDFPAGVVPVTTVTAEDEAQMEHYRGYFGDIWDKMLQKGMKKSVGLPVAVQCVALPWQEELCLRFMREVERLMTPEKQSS

[5] = target: T3, Monoglyceride lipase (Homo sapiens); assay: Reversible inhibition of human recombinant MAGL using 4-nitrophenylacetate as substrate at 320 nM incubated for 15 mins by microplate reader analysis; outline: as §2

| Structure (SMILES) | inhibition [1] | inhibition [2] | inhibition [3] | inhibition [4] | inhibition [5] |
| --- | --- | --- | --- | --- | --- |
| O=C(c1cc(O)ccc1F)N1CCN(Cc2cccc(Sc3cc(C(F)(F)F)ccn3)c2)CC1 | inactive | inactive | Active | inactive | Active |
| O=C(c1cccc(O)c1)N1CCC(Cc2ccc(F)c(Sc3cc(C(F)(F)F)ccn3)c2)CC1 | inactive | inactive | Active | inactive | Active |
| O=C(c1cccc(O)c1)N1CCC(Cc2cccc(Sc3cc(C(F)(F)F)ccn3)c2)CC1 | inactive | inactive | Active | inactive | Active |
| O=C(c1cc(O)ccc1F)N1CCC(Cc2cccc(Sc3cc(C(F)(F)F)ccn3)c2)CC1 | inactive | inactive | Active | inactive | Active |
